Laboratory results reported in ChEMBL document CHEMBL4177648, “Benzofuran-dihydropyridine hybrids: A new class of potential bone anabolic agents” (Bioorg Med Chem, 2017).
Active and inactive are the calls of the source. The calls are words filed in the database; no cut-off is given here.

Experiments:
[1] = system: Rattus norvegicus; assay: Osteogenic activity in Sprague-Dawley rat drill-hole fracture model assessed as increase in connection density at 10 mg/kg/day for 14 consecutive days by micro CT-scan analysis; type: functional, organism-based
How it was run: (§1)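 Adult female Sprague-Dawley rats (200 ± 20 g, 12 weeks) under ketamine/xylazine anaesthesia received a 0.8 mm drill-hole defect in the femoral diaphysis, 2 cm above the knee. Dosing was oral at 10 mg·kg⁻¹·day⁻¹, or gum acacia vehicle, for 14 days starting the next day. The defect was scanned by micro-CT at 18 µm voxel and 70 kV; n=6/group.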

[2] = system: Rattus norvegicus; assay: Hepatotoxicity in Sprague-Dawley rat drill-hole fracture model assessed as morphological alterations at 10 mg/kg, po qd for 14 days by haematoxylin and eosin staining-based microscopic analysis; type: toxicity, organism-based; conditions: in vivo, 336 h
How it was run: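 From the next day they were dosed orally for 14 days, 6 per group, with vehicle gum acacia in water. Livers were collected at the end, cut into 5 µm paraffin sections, dewaxed, stained with H&E and examined by light microscopy.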

[3] = system: Rattus norvegicus; assay: Upregulation of Runx2 mRNA in rat pup calvarial tissue at 1 to 10 mg/kg/day administered subcutaneously for 3 consecutive days by qRT-PCR analysis; type: functional, organism-based
How it was run: (§2)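 Rat pups received subcutaneous injections at the calvarial skull site of 0.1, 0.5, 1.0, 5.0, 10 or 20 mg·kg⁻¹·day⁻¹, or normal-saline vehicle, for 3 consecutive days. Calvaria were then collected, RNA was isolated with TRIzol, and Runx2 and Bmp2 were measured by qRT-PCR; n=5, mean ± SEM.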

[4] = system: Calvarial osteoblast; assay: Upregulation of COL1 expression levels in rat calvarial osteoblasts at 100 pM after 48 hrs by Western blot analysis; type: functional, cell-based
[5] = system: Rattus norvegicus; assay: Osteogenic activity in Sprague-Dawley rat drill-hole fracture model assessed as increase in trabecular number at 10 mg/kg/day for 14 consecutive days by micro CT-scan analysis; type: functional, organism-based; how it was run: as §1
[6] = system: Calvarial osteoblast; assay: Upregulation of Col1 mRNA levels in rat calvarial osteoblasts at 10 nM after 48 hrs by qRT-PCR analysis relative to control; type: functional
How it was run: (§3)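 Rat pup calvarial osteoblasts were treated for 48 h with compound. Total RNA was extracted with TRIzol and checked by A260 and A260/A280. qRT-PCR used 45 cycles (94 °C, 62 °C, 72 °C steps) and was normalised to GAPDH. Fold change is over untreated cells; n=5, mean ± SEM.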

[7] = system: Rattus norvegicus; assay: Upregulation of Runx2 mRNA in rat pup calvarial tissue at >10 mg/kg/day administered subcutaneously for 3 consecutive days by qRT-PCR analysis; type: functional, organism-based; how it was run: as §2
[8] = system: Calvarial osteoblast; assay: Anabolic activity in rat calvarial osteoblasts assessed as induction of alkaline phosphatase activity at 1 uM after 48 hrs in presence of beta-glycerophosphate and ascorbic acid by p-nitrophenyl phosphate substrate based assay (reference value: 1 to 1.21); type: functional
[9] = system: Rattus norvegicus; assay: Upregulation of Bmp2 mRNA in rat pup calvarial tissue at 1 to 10 mg/kg/day administered subcutaneously for 3 consecutive days by qRT-PCR analysis; type: functional, organism-based; how it was run: as §2
[10] = system: Rattus norvegicus; assay: Osteogenic activity in Sprague-Dawley rat drill-hole fracture model assessed as bone formation at 10 mg/kg/day by H and E staining-based analysis relative to control; type: functional, organism-based
How it was run: (§4)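 Drill-hole femur defect in female Sprague-Dawley rats with oral dosing at 10 mg·kg⁻¹·day⁻¹ or gum acacia vehicle for 14 days. Bones were decalcified in EDTA and the callus at the defect site was stained with H&E; n=6/group.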

[11] = system: Calvarial osteoblast; assay: Cytotoxicity against rat calvarial osteoblasts at 100 uM after 48 hrs by MTT assay; type: cell-based
How it was run: (§5)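 Primary osteoblasts from calvaria of 1–2-day-old rat pups, released by sequential dispase/collagenase P digestion and grown in α-MEM with 10% FCS to 70–80% confluence. Seeded at 2000 cells/well and treated with 1 pM to 100 µM for 48 h in differentiation medium (10 mM β-glycerophosphate, 50 µg/mL ascorbic acid). Viability read by MTT against untreated control; n=8, mean ± SEM.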

[12] = system: Calvarial osteoblast; assay: Upregulation of Col1 mRNA levels in rat calvarial osteoblasts at 100 pM after 48 hrs by qRT-PCR analysis relative to control; type: functional; how it was run: as §3
[13] = system: Calvarial osteoblast; assay: Upregulation of Bmp2 mRNA levels in rat calvarial osteoblasts at 10 nM after 48 hrs by qRT-PCR analysis relative to control; type: functional; how it was run: as §3
[14] = system: Calvarial osteoblast; assay: Upregulation of RUNX2 expression levels in rat calvarial osteoblasts at 100 pM after 48 hrs by Western blot analysis; type: functional, cell-based
[15] = system: Calvarial osteoblast; assay: Anabolic activity in rat calvarial osteoblasts assessed as induction of alkaline phosphatase activity at 100 uM after 48 hrs in presence of beta-glycerophosphate and ascorbic acid by p-nitrophenyl phosphate substrate based assay (reference value: 1 to 1.21); type: functional
[16] = system: Calvarial osteoblast; assay: Upregulation of Runx2 mRNA levels in rat calvarial osteoblasts at 100 pM after 48 hrs by qRT-PCR analysis relative to control; type: functional; how it was run: as §3
[17] = system: Calvarial osteoblast; assay: Anabolic activity in rat calvarial osteoblasts assessed as induction of alkaline phosphatase activity at 10 nM after 48 hrs in presence of beta-glycerophosphate and ascorbic acid by p-nitrophenyl phosphate substrate based assay (reference value: 1 to 1.21); type: functional
[18] = system: Rattus norvegicus; assay: Osteogenic activity in Sprague-Dawley rat drill-hole fracture model assessed as increase in bone volume/trabecular volume at 10 mg/kg/day for 14 consecutive days by micro CT-scan analysis; type: functional, organism-based; how it was run: as §1
[19] = system: Rattus norvegicus; assay: Osteogenic activity in Sprague-Dawley rat drill-hole fracture model assessed as increase in mineral deposition at 10 mg/kg/day by calcein labeling-based confocal microscopy analysis
[20] = system: Calvarial osteoblast; assay: Upregulation of Bmp2 mRNA levels in rat calvarial osteoblasts at 100 pM after 48 hrs by qRT-PCR analysis relative to control; type: functional; how it was run: as §3
[21] = system: Calvarial osteoblast; assay: Anabolic activity in rat calvarial osteoblasts assessed as induction of alkaline phosphatase activity after 48 hrs in presence of beta-glycerophosphate and ascorbic acid by p-nitrophenyl phosphate substrate based assay; type: functional, cell-based
[22] = system: Calvarial osteoblast; assay: Upregulation of Osx mRNA levels in rat calvarial osteoblasts at 100 pM after 48 hrs by qRT-PCR analysis relative to control; type: functional; how it was run: as §3
[23] = system: Rattus norvegicus; assay: Osteogenic activity in Sprague-Dawley rat drill-hole fracture model assessed as increase in Bmp2 expression levels at 10 mg/kg/day by qRT-PCR analysis; type: functional, organism-based
[24] = system: Calvarial osteoblast; assay: Induction of mineralization in rat calvarial osteoblasts at 0.1 nM to 10 nM after 21 days by Alizarin-red dye based assay; type: functional, cell-based
How it was run: (§6)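 Rat pup calvarial osteoblasts were seeded at 1×10^4 cells/well in differentiation medium with compound. Medium was changed every other day for 21 days. Cells were fixed in 4% paraformaldehyde and stained with 40 mM Alizarin red (pH 4.5). Stain was extracted with 10% acetic acid, heated to 85 °C, and neutralised with NH4OH. Absorbance was read at 405 nm.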

[25] = system: Rattus norvegicus; assay: Osteogenic activity in Sprague-Dawley rat drill-hole fracture model assessed as enhanced callus regeneration of femur bone at 10 mg/kg/day by H and E staining-based analysis; type: functional, organism-based; how it was run: as §4
[26] = system: Rattus norvegicus; assay: Osteogenic activity in Sprague-Dawley rat drill-hole fracture model assessed as increase in trabecular thickness at 10 mg/kg/day for 14 consecutive days by micro CT-scan analysis; type: functional, organism-based; how it was run: as §1
[27] = system: Calvarial osteoblast; assay: Upregulation of ALP mRNA levels in rat calvarial osteoblasts at 100 pM after 48 hrs by qRT-PCR analysis relative to control; type: functional; how it was run: as §3
[28] = system: Calvarial osteoblast; assay: Cytotoxicity against rat calvarial osteoblasts at 0.000001 uM to 1 uM after 48 hrs by MTT assay; type: cell-based; conditions: 1 pM; how it was run: as §5
[29] = system: Calvarial osteoblast; assay: Upregulation of Runx2 mRNA levels in rat calvarial osteoblasts at 10 nM after 48 hrs by qRT-PCR analysis relative to control; type: functional; how it was run: as §3
[30] = system: Calvarial osteoblast; assay: Upregulation of BMP2 expression levels in rat calvarial osteoblasts at 100 pM after 48 hrs by Western blot analysis; type: functional, cell-based
[31] = system: Rattus norvegicus; assay: Osteogenic activity in Sprague-Dawley rat drill-hole fracture model assessed as enhanced callus regeneration of femur bone at 10 mg/kg/day by calcein labeling based confocal microscopic method; type: functional
How it was run: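 Drill-hole femur defect in female Sprague-Dawley rats with oral dosing at 10 mg·kg⁻¹·day⁻¹ for 14 days. Calcein (20 mg/kg i.p.) was given 2 days before autopsy. Acrylic-embedded 50 µm bone sections were imaged by confocal microscopy, and mean calcein intensity per pixel was quantified at the defect; n=6/group.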

[32] = system: Calvarial osteoblast; assay: Anabolic activity in rat calvarial osteoblasts assessed as induction of alkaline phosphatase activity at 100 pM after 48 hrs in presence of beta-glycerophosphate and ascorbic acid by p-nitrophenyl phosphate substrate based assay (reference value: 1 to 1.21); type: functional
[33] = system: Rattus norvegicus; assay: Upregulation of Bmp2 mRNA in rat pup calvarial tissue at >10 mg/kg/day administered subcutaneously for 3 consecutive days by qRT-PCR analysis; type: functional, organism-based; how it was run: as §2
[34] = system: Calvarial osteoblast; assay: Anabolic activity in rat calvarial osteoblasts assessed as induction of alkaline phosphatase activity at 1 pM after 48 hrs in presence of beta-glycerophosphate and ascorbic acid by p-nitrophenyl phosphate substrate based assay (reference value: 1 to 1.21); type: functional
[35] = system: Calvarial osteoblast; assay: Upregulation of Bmp2 expression levels in rat calvarial osteoblasts at 100 pM after 48 hrs by ELISA; type: functional, cell-based
How it was run: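 Calvarial osteoblasts were seeded at 5×10^3 cells/well and treated 48 h at 100 pM in α-MEM with 1% charcoal-stripped FCS. BMP2 in the culture supernatant was measured by sandwich ELISA, with OD read at 450 nm.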

[36] = system: Calvarial osteoblast; assay: Upregulation of Osx mRNA levels in rat calvarial osteoblasts at 10 nM after 48 hrs by qRT-PCR analysis relative to control; type: functional; how it was run: as §3
[37] = system: Calvarial osteoblast; assay: Upregulation of Bmp2 mRNA levels in rat calvarial osteoblasts at 1 uM after 48 hrs by qRT-PCR analysis relative to control; type: functional; how it was run: as §3
[38] = system: Calvarial osteoblast; assay: Upregulation of Col1 mRNA levels in rat calvarial osteoblasts at 1 uM after 48 hrs by qRT-PCR analysis relative to control; type: functional; how it was run: as §3
[39] = system: Calvarial osteoblast; assay: Upregulation of Runx2 mRNA levels in rat calvarial osteoblasts at 1 uM after 48 hrs by qRT-PCR analysis relative to control; type: functional; how it was run: as §3
[40] = system: Calvarial osteoblast; assay: Upregulation of Osx mRNA levels in rat calvarial osteoblasts at 1 uM after 48 hrs by qRT-PCR analysis relative to control; type: functional; how it was run: as §3
[41] = system: Calvarial osteoblast; assay: Upregulation of ALP mRNA levels in rat calvarial osteoblasts at 10 nM after 48 hrs by qRT-PCR analysis relative to control; type: functional; how it was run: as §3
[42] = system: Calvarial osteoblast; assay: Induction of mineralization in rat calvarial osteoblasts at 10 nM after 21 days by Alizarin-red dye based assay; type: functional, cell-based; how it was run: as §6
[43] = system: Calvarial osteoblast; assay: Upregulation of ALP mRNA levels in rat calvarial osteoblasts at 1 uM after 48 hrs by qRT-PCR analysis relative to control; type: functional; how it was run: as §3

## CCOC(=O)C1=C(C)NC2=C(C(=O)CCC2)C1c1cc(C(C)CC)c2oc(C(=O)c3ccc(C)cc3)cc2c1 (configuration not stated)
[1]
  Activity: Active
[2]
  Activity: Non-Toxic
[3]
  Activity: Active
[4]
  Activity: Active
[5]
  Activity: Active
[6]
  fold change (FC): 3.7
[7]
  Activity: inactive
[8]
  OD: 1.16
[9]
  Activity: Active
[10]
  Activity: Active
[11]
  Activity: Toxic
[12]
  fold change (FC): 5
[13]
  fold change (FC): 3.1
[14]
  Activity: Active
[15]
  OD: 0.36
[16]
  fold change (FC): 3.9
[17]
  OD: 1.19
[18]
  Activity: Active
[19]
  Activity: Active
[20]
  fold change (FC): 4.5
[21]
  EC50: 0.1 nM
[22]
  fold change (FC): 3.7
[23]
  Activity: Active
[24]
  Activity: Active
[25]
  Activity: Active
[26]
  Activity: Active
[27]
  fold change (FC): 4.5
[28]
  Activity: Non-Toxic
[29]
  fold change (FC): 3.4
[30]
  Activity: Active
[31]
  Activity: 40%
[32]
  OD: 1.32
[33]
  Activity: inactive
[34]
  OD: 1.14
[35]
  Activity: Active

## CCOC(=O)C1=C(C)NC2=C(C(=O)CCC2)C1c1cc(C(C)CC)c2oc(C(=O)c3ccc(OC)cc3)cc2c1 (configuration not stated)
[36]
  fold change (FC): 2 - 5.5
[37]
  fold change (FC): 2 - 5.5
[6]
  fold change (FC): 2 - 5.5
[8]
  OD: 1.37
[38]
  fold change (FC): 2 - 5.5
[39]
  fold change (FC): 2 - 5.5
[40]
  fold change (FC): 2 - 5.5
[41]
  fold change (FC): 2 - 5.5
[13]
  fold change (FC): 2 - 5.5
[42]
  Activity: Active
[15]
  OD: 0.25
[17]
  OD: 1.4
[21]
  EC50: 10 nM
[43]
  fold change (FC): 2 - 5.5
[29]
  fold change (FC): 2 - 5.5
[32]
  OD: 0.99
[34]
  OD: 0.94
